Key:
Leishmania donovani [1] = assay: Antileishmanial activity against intracellular Leishmania donovani LV82 amastigotes; assay type: functional, organism-based
Method in brief: (§1)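 CD-1 mouse peritoneal macrophages, 5 × 10^4 cells/well in RPMI 1640 + 10% heat-inactivated FBS, adhered overnight. Infected overnight with stationary-phase LV82 promastigotes (5:1 parasite:macrophage), 37°C, 5% CO2. Medium then replaced with compound or vehicle for 72 h at 37°C. Methanol-fixed, Giemsa-stained; % infected macrophages counted at ×1,000. IC50 by four-parameter logistic nonlinear regression.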

Leishmania amazonensis = assay: Antileishmanial activity against intracellular Leishmania amazonensis amastigotes; assay type: functional, organism-based
Leishmania donovani [2] = assay: Antileishmanial activity against intracellular Leishmania donovani LV82 amastigotes infected in CD-1 mouse peritoneal macrophage; assay type: functional, organism-based; method in brief: as §1
Leishmania donovani [3] = assay: Antileishmanial activity against Leishmania donovani axenic amastigotes; assay type: functional, organism-based
Leishmania major = assay: Antileishmanial activity against intracellular Leishmania major amastigotes; assay type: functional, organism-based
[4] = Induction of mutagenicity in Salmonella serovar Typhimurium TA 98 assessed as number of revertant colonies at 5 ug by Ames assay; assay type: toxicity, Salmonella enterica subsp. enterica serovar Typhimurium; conditions: in vivo
Method in brief: (§2)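 Ames plate incorporation with S. Typhimurium TA98 and TA100, with or without Aroclor 1254-induced rat liver S9 (10% vol/vol). Compound was dissolved in sterile water and serially diluted to 1–500 μg/plate. Positive controls were 2-nitrofluorene and sodium azide without S9, and 2-aminoanthracene with S9; sterile water and DMSO served as vehicles. Revertant colonies and background lawn were scored. A mutagen was defined as a mean revertant count at least 2-fold over solvent control. Single experiment.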

[5] = Induction of mutagenicity in Salmonella serovar Typhimurium TA 100 assessed as number of revertant colonies at 2 ug by Ames assay in presence of Aroclor 1254-induced rat liver S9 metabolic activation system; assay type: toxicity, subcellular, Salmonella enterica subsp. enterica serovar Typhimurium; method in brief: as §2
[6] = Induction of mutagenicity in Salmonella serovar Typhimurium TA 98 assessed as number of revertant colonies at 2 ug by Ames assay in presence of Aroclor 1254-induced rat liver S9 metabolic activation system; assay type: toxicity, subcellular, Salmonella enterica subsp. enterica serovar Typhimurium; method in brief: as §2
[7] = Induction of mutagenicity in Salmonella serovar Typhimurium TA 100 assessed as number of revertant colonies at 5 ug by Ames assay; assay type: toxicity, Salmonella enterica subsp. enterica serovar Typhimurium; conditions: in vivo
Method in brief: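 Plate incorporation method with TA100, with and without Aroclor 1254-induced rat liver S9 (10% vol/vol). Compound dissolved in sterile water, serially diluted; plates scored for revertant count and background lawn versus controls. Mutagen if mean revertants at least 2-fold over mean solvent control. Positive controls: 2-nitrofluorene and sodium azide without S9, 2-aminoanthracene with S9; water and DMSO vehicles.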

Leishmania donovani [8] = assay: Antileishmanial activity against Leishmania donovani WR378 infected in golden Syrian hamster assessed as reduction in liver parasitemia at 30 mg/kg/day, po administered for five days; assay type: functional; conditions: 120 h
Method in brief: (§3)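 11-day golden hamster VL model adapted from an 8-day method, using L. donovani WR378 metacyclic promastigotes. Dosing was oral, once daily for 5 days. Animals were euthanized on day 11 post-infection. Liver, spleen and femoral bone marrow (flushed with Schneider's medium) were harvested.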

Leishmania donovani [9] = assay: Antileishmanial activity against Leishmania donovani WR378 infected in golden Syrian hamster assessed as reduction in spleen parasitemia at 30 mg/kg/day, po administered for five days; assay type: functional; conditions: 120 h; method in brief: as §3
Leishmania donovani [10] = assay: Antileishmanial activity against Leishmania donovani WR378 infected in golden Syrian hamster assessed as reduction in bone marrow parasitemia at 30 mg/kg/day, po administered for five days; assay type: functional; conditions: 120 h; method in brief: as §3

| Compound | IC50 (Leishmania donovani [1]) | IC50 (Leishmania amazonensis) | IC50 (Leishmania donovani [2]) | IC50 (Leishmania donovani [3]) | IC50 (Leishmania major) | also measured |
| --- | --- | --- | --- | --- | --- | --- |
| N=C(N)c1ccc(OCCCCCOc2ccc(C(=N)N)cc2)cc1 [PENTAMIDINE] | > 50000 nM | 830 nM | 14 µM | – | – | – |
| NC[C@@H]1O[C@H](O[C@H]2[C@@H](O)[C@H](O[C@@H]3[C@@H](O)[C@H](N)C[C@H](N)[C@H]3O[C@H]3O[C@H](CO)[C@@H](O)[C@H](O)[C@H]3N)O[C@@H]2CO)[C@H](N)[C@@H](O)[C@@H]1O [PAROMOMYCIN] | > 50000 nM | 19000 nM | > 100 µM | > 50 µM | 25 µM | – |
| O=[N+]([O-])c1ccc2c(c1)Cc1ccccc1-2 [2-NITROFLUORENE] | – | – | – | – | – | Activity [4]: 1573 |
| Nc1ccc2cc3ccccc3cc2c1 [2-AMINOANTHRACENE] | – | – | – | – | – | Activity [5]: 2563; Activity [6]: 2744 |
| [N-]=[N+]=[N-].[Na+] [SODIUM AZIDE] | – | – | – | – | – | Activity [7]: 1882 |
| CCCCCCCCCCCCCCCCOP(=O)([O-])OCC[N+](C)(C)C [MILTEFOSINE] | 2700 nM | – | 24 µM | 8.5 µM | 25 µM | inhibition in vivo at 30 mg/kg/day (Leishmania donovani [8]): 88%; inhibition in vivo at 30 mg/kg/day (Leishmania donovani [9]): 79%; inhibition in vivo at 30 mg/kg/day (Leishmania donovani [10]): 91% |
| C[C@@H]1[C@H](O)[C@@H](C)/C=C/C=C/C=C/C=C/C=C/C=C/C=C/[C@H](O[C@@H]2O[C@H](C)[C@@H](O)[C@H](N)[C@@H]2O)C[C@@H]2O[C@](O)(C[C@@H](O)C[C@@H](O)[C@H](O)CC[C@@H](O)C[C@@H](O)CC(=O)O[C@H]1C)C[C@H](O)[C@H]2C(=O)O [AMPHOTERICIN B] | 66 nM | 140 nM | 8.2 µM | 0.098 µM | 0.21 µM | – |
